Laboratory results as given in PMC3778312 (British Journal of Cancer, 2013).

How the values were obtained:
[1] = system: NSCLC; conditions: ref Roberts et al, 2004, Horstmann et al, 2005, Schuette et al; cited from earlier work
[2] = Phase 1 safety monitoring of PX-866 with docetaxel; format: in vivo, human
Procedure, shortened: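 Open-label dose escalation in cohorts of 6–9 patients at 4, 6 or 8 mg oral daily test compound plus docetaxel 75 mg m−2 IV every 21 days, with dexamethasone premedication. All patients receiving ≥1 dose had vital signs, labs and exams; AEs were graded by NCI CTCAE v4.02. DLTs included related grade ≥3 events, febrile grade 3/4 neutropenia, platelets <25 000 per μl and ANC <500 per μl for >7 days.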

[3] = Docetaxel plasma pharmacokinetics in patients; format: in vivo; conditions: human
[4] = plasma, intravenous, 75 mg m^-2

## CC(=O)O[C@@]12CO[C@@H]1C[C@H](O)[C@@]1(C)C(=O)[C@H](O)C3=C(C)[C@@H](OC(=O)[C@H](O)[C@@H](NC(=O)OC(C)(C)C)c4ccccc4)C[C@@](O)([C@@H](OC(=O)c4ccccc4)[C@H]21)C3(C)C [docetaxel]
[1]
  PR rate, second-line docetaxel in NSCLC: 13%
  PR−SD rate, second-line docetaxel in NSCLC: 50%
[2]; 18 out of 43
  patients requiring docetaxel dose reduction: 42%
[2]; PX-866 with docetaxel
  SAE related to docetaxel: ataxia: 1 N
  SAE related to docetaxel: febrile neutropenia: 1 N
  SAE related to docetaxel: mental status changes: 1 N
  SAE related to docetaxel: nausea: 2 N
  SAE related to docetaxel: pneumonia: 1 N
  SAE related to docetaxel: vomiting: 3 N
[2]; PX-866 with docetaxel, 43 patients
  gastrointestinal disorders, docetaxel-related: 79.1%
[2]; PX-866 with docetaxel, N=43
  Grade 3/4 AE related to docetaxel: anaemia: 2 N
  Grade 3/4 AE related to docetaxel: diarrhoea: 3 N
  Grade 3/4 AE related to docetaxel: leucopenia: 4 N
  Grade 3/4 AE related to docetaxel: nausea: 2 N
  Grade 3/4 AE related to docetaxel: vomiting: 3 N
[2]; after SD or better with combination, continued single-agent PX-866
  patients in whom docetaxel was discontinued due to toxicity: eight
[2]; of 18 with dose reduction
  patients requiring docetaxel dose reduction due to neutropenia: Fourteen
[3]; in vivo
  exposure in the presence of PX-866: not affected
[3]; plasma, intravenous
  AUC(0-t): 851 ng·h/mL
  MRT inf: 13.9 h
  Tmax: 0.19 h
  Vd: 2690 L
  clearance: 2570 mL/min
[3]; [4]
  AUC(0-t): 1200 ng·h/mL
  MRT inf: 15.2 h
  Tmax: 0.19 h
  Vd: 2990 L
  clearance: 2390 mL/min
[3]; plasma, intravenous, AUCINF, C2D1 (with PX-866), mean, N=35, plasma
  AUC(0-inf): 1110 ng·h/mL
[3]; plasma, intravenous, Cmax, C2D1 (with PX-866), mean, N=35, plasma
  Cmax: 539 ng/mL
[3]; plasma, intravenous, Half-life, C2D1 (with PX-866), mean, N=35, plasma
  half-life: 13.1 h
